From ChEMBL document CHEMBL3124835 (J Nat Prod, 2014) come the findings set out here.

The subject of test [1] is Human immunodeficiency virus 1. Put plainly: Reactivation of latent HIV1 NL4-3-Luc expression in human naive CD4+ T cells treated 7 days post-infection measured after 48 hrs by luminescence plate reader analysis relative to SAHA-treated control. On the set-up: concentration or dose not given beside the values. The test is classed as functional, T-cell. In outline:
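Primary naive CD4+ T cells from healthy HIV-negative donor PBMCs, purified by negative selection. Activated 3 days with anti-CD3/CD28 beads (1 bead:2 cells), anti-IL-4, anti-IL-12p70 and 10 ng/mL TGF-β, then kept 2 days in 30 U/mL IL-2 and infected with NL4-3-Luc. Seven days after infection, 10 000 cells/well exposed to compound for 48 h; BriteGlo luminescence read-out.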

The subject of test [2] is Human immunodeficiency virus 1. Put plainly: Reactivation of latent HIV1 NL4-3-Luc expression in human naive CD4+ T cells treated 7 days post-infection measured after 48 hrs by luminescence plate reader analysis. The test is classed as functional, organism-based, T-cell.
Test [3] concerns Human immunodeficiency virus 1. Put plainly: Reactivation of latent HIV1 NL4-3-Luc expression in human naive CD4+ T cells assessed as HIV-1 RNA expression treated 7 days post-infection by RT-qPCR analysis. The test is classed as functional, organism-based. The settings on record: T-cell.
Test [4] has as its target Protein kinase C (PKC) (Homo sapiens) (UniProt O94806+P41743+P17252+P05129+Q05655+P05771+Q05513+Q02156+P24723+Q15139+Q04759). Put plainly: Activation of PKC in human Jurkat cells assessed as NF-kappaB reporter gene activation after 24 hrs by FACS analysis. The test is classed as cell-based. (Reporter assays use an easily measured gene product as a stand-in for the process of interest.)

The mark [5] stands for this setting: Human immunodeficiency virus 1, NL4-3, T-cell, read-out: EC50.

Activity calls are given as the source filed them. The rule behind the calls is not given here.

As usually defined, the EC50 is the concentration at which the effect is half-maximal. In the case of `C[C@H]1C[C@H](O)C(Cl)/C=C\C=C\C(=O)Cc2c(Cl)c(O)cc(O)c2C(=O)O1` (stereo not given in full) [POCHONIN C], in test [1], the Activity stood at 92%. Besides, the EC50 in test [2] (setting [5]) was 6.3 µM.

In test [1], `C[C@H]1C[C@H]2O[C@@H]2C[C@H](O)/C=C/C(=O)Cc2c(Cl)c(O)cc(O)c2C(=O)O1` [POCHONIN B] returned an Activity of 98%. The EC50 in test [2] (setting [5]) turned out to be 39.6 µM.

As for `C[C@@H]1C[C@@H](O)/C=C\[C@H](O)CCC(=O)Cc2c(Cl)c(O)cc(O)c2C(=O)O1` [POCHONIN N], the outcome in test [1] (T-cell) was inactive. Besides, the concentration giving a half-maximal response (EC50) entry in test [2] (t-cell) is on record as “Not Active”.

In the case of `C[C@@H]1CC(O)/C=C/C(O)C(O)CC(=O)Cc2c(Cl)c(O)cc(O)c2C(=O)O1` (stereo not given in full), the outcome in test [1] (T-cell) was inactive. Also, the 50% effective concentration (EC50) entry in test [2] (t-cell) is “Not Active”.

`C[C@@H]1CC(O)C2C=CC(CC(=O)Cc3c(Cl)c(O)cc(O)c3C(=O)O1)O2` (stereo not given in full): in test [1] (T-cell), the result was inactive. Further, the EC50 result in test [2] (t-cell) is on record as “Not Active”.

In test [1], `CCC(=O)CCCCC[C@@H]1NC(=O)[C@H]2CCCCN2C(=O)[C@H]([C@@H](C)CC)NC(=O)[C@H](Cc2cn(OC)c3ccccc23)NC1=O` [APICIDIN] yielded an Activity of 100%. Besides, in test [2] (setting [5]), the EC50 turned out to be 0.3 µM.

With `C[C@@H]1C[C@@H](O)[C@@H](O)/C=C\C=C\C(=O)Cc2c(Cl)c(O)cc(O)c2C(=O)O1`, the Activity in test [1] came to 25%. For the same molecule, the EC50 in test [2] (setting [5]) amounted to 24.9 µM.

Take `O=C(NCCSSCCNC(=O)/C(Cc1ccc(O)c(Br)c1)=N/O)/C(Cc1ccc(O)c(Br)c1)=N/O` [PSAMMAPLIN A]: the Activity in test [1] is 100%. The EC50 in test [2] (setting [5]) came to 0.2 µM.

In test [1], `C[C@@H]1C[C@H]2O[C@@H]2/C=C\C=C\C(=O)Cc2c(Cl)c(O)cc(O)c2C(=O)O1` [RADICICOL] had an Activity of 98%. Besides, in test [2] (setting [5]), the EC50 was found to be 9.1 µM. The result in test [3] was Active. For the same molecule, the outcome in test [4] was inactive.
